Assay results published in ChEMBL document CHEMBL4196081, “Synthesis and antimycobacterial activity of 1-(β-d-Ribofuranosyl)-4-coumarinyloxymethyl- / -coumarinyl-1,2,3-triazole” (Eur J Med Chem, 2018).
Values after ≈ are worked out from the molar mass of the structure shown. Active and inactive are the calls of the source. No cut-off for these calls is given here.

Columns and labels:
[1] = Cytotoxicity against human THP1 cells assessed as cell viability at 4.68 ug/ml after 48 hrs by MTT assay relative to control; assay type: cell-based; conditions: THP-1 cells, read-out: Activity
Method in brief: (§1)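 THP-1 cells (human monocytic line) seeded at 10^4 per well and adhered with phorbol myristate acetate (20 ng/mL). Then given fresh RPMI with 10% foetal calf serum and 2 mM L-glutamine, plus compound by serial double dilution (4.68–150 µg/mL), with DMSO and no-DMSO controls. Incubated 24 or 48 h at 37 °C, 5% CO2. MTT added for 4 h, formazan dissolved in DMSO, A540 read, percentage survival calculated.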

[2] = test system: Mycobacterium tuberculosis; test: Antimycobacterial activity against Mycobacterium tuberculosis H37Rv after 10 days by MABA; assay type: functional; conditions: 240 h
Method in brief: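 MABA in 7H9 medium: log-phase culture passed through 8 µm filter, density set by OD600 and McFarland standards, 1 × 10^6 cells per well with drug dilutions; aerobic incubation 37 °C 10 days, then 0.02 % resazurin, overnight 37 °C. MIC = lowest concentration preventing blue-to-pink change. Triplicate; medium+inoculum and medium-only controls.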

[3] = test system: Mycobacterium tuberculosis; test: Antimycobacterial activity against MDR Mycobacterium tuberculosis isolate 591 after 15 days by MABA; assay type: functional; conditions: isolate 591, 360 h
Method in brief: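 MABA in 7H9 medium on MDR clinical isolate 591: filtered single-cell suspension, 1 × 10^6 cells per well with drug dilutions, aerobic 37 °C; 0.02 % resazurin added on day 15, overnight 37 °C. MIC = lowest concentration preventing blue-to-pink change. Triplicate; medium+inoculum and medium-only controls.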

[4] = test system: Mycobacterium tuberculosis; test: Bactericidal activity against Mycobacterium tuberculosis H37Rv after 4 weeks by MABA; assay type: functional; conditions: 672 h
[5] = test system: Mycobacterium tuberculosis; test: Bactericidal activity against MDR Mycobacterium tuberculosis isolate 591 after 4 weeks by MABA; assay type: functional; conditions: isolate 591, 672 h
[6] = test system: Mycobacterium tuberculosis; test: Ratio of MBC to MIC for Mycobacterium tuberculosis H37Rv; assay type: functional
[7] = test system: Mycobacterium tuberculosis; test: Ratio of MBC to MIC for MDR Mycobacterium tuberculosis isolate 591; assay type: functional
[8] = test system: Mycobacterium tuberculosis; test: Antimycobacterial activity against Mycobacterium tuberculosis H37Rv assessed as induction of cell wall disintegration at 4.15 uM after 30 mins by TEM analysis; assay type: functional, organism-based
[9] = test system: Mycobacterium tuberculosis; test: Antimycobacterial activity against Mycobacterium tuberculosis H37Rv assessed as cells with vacuole formation at 4.15 uM after 30 mins by TEM analysis; assay type: functional, organism-based
[10] = molecular target: T1, Enoyl-[acyl-carrier-protein] reductase [NADH] (Mycobacterium tuberculosis) (UniProt P9WGR1); test: Inhibition of Mycobacterium tuberculosis H37Rv InhA expressed in Escherichia coli at 5 to 100 uM preincubated for 30 mins followed by crotonoyl-CoA substrate and NADH addition measured over 15 mins by spectrophotometric method
T1 sequence (whole entry): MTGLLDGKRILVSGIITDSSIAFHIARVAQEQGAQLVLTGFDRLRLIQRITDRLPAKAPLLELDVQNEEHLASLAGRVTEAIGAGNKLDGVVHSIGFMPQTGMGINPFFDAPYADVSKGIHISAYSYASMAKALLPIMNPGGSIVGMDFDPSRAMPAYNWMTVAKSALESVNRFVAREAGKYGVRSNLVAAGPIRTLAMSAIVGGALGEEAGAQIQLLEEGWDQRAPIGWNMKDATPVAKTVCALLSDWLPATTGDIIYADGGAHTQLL
Method in brief: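 Purified recombinant InhA (Rv1484, cloned in E. coli), 2 µg, preincubated 30 min with compound at 5 µM final (DMSO ≤1 % v/v) in 100 mM sodium phosphate pH 7.5; started with 100 µM NADH and 100 µM crotonoyl-CoA; A340 followed 15 min at room temperature. Triplicate.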

[11] = molecular target: DNA gyrase subunit B (Escherichia coli) (UniProt P0AES6); test: Inhibition of Escherichia coli DNA gyrase-B at 0.66 to 100 uM using relaxed pUC19 DNA as substrate after 1 hr by bromophenol blue dye based agarose gel electrophoresis method
Method in brief: (§2)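 E. coli DNA gyrase, 1 unit, with 0.3 µg relaxed pUC19 plasmid in 1X gyrase assay buffer. Compound added as 0.2 µL from 100 µM stock; ciprofloxacin positive control, DMSO solvent control. Incubated 37 °C for 1 h, stopped with 50% glycerol/0.25% bromophenol blue. Run on 1% agarose in 0.5X TBE pH 8.3, 16 h at 30 mA, ethidium bromide stained, UV visualised for supercoiling.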

DNA gyrase subunit B = DNA gyrase subunit B (Escherichia coli, UniProt P0AES6); test: Inhibition of Escherichia coli DNA gyrase-B using relaxed pUC19 DNA as substrate after 1 hr by bromophenol blue dye based agarose gel electrophoresis method; method in brief: as §2
THP-1 = test: Cytotoxicity against human THP1 cells assessed as growth inhibition after 24 to 48 hrs by MTT assay; assay type: cell-based; method in brief: as §1
[12] = Selectivity index, ratio of IC50 for cytotoxicity against human THP1 cells to MIC for Mycobacterium tuberculosis H37Rv; assay type: toxicity, cell-based; conditions: THP-1 cells, read-out: Selectivity Index
Method in brief: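 THP-1 cells, 10^4/well, adhered with PMA 20 ng/mL, in RPMI with 10 % FCS and 2 mM L-glutamine; exposed to 4.68–150 µg/mL for 24 and 48 h at 37 °C, 5 % CO2; MTT 4 h, formazan in DMSO, A540. Index = THP-1 IC50 divided by H37Rv MABA MIC.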

[13] = Cytotoxicity against human THP1 cells assessed as cell viability at 4.68 ug/ml after 24 hrs by MTT assay relative to control; assay type: cell-based; conditions: THP-1 cells, read-out: Activity; method in brief: as §1
[14] = Cytotoxicity against human THP1 cells assessed as cell viability at 9.36 ug/ml after 24 hrs by MTT assay relative to control; assay type: cell-based; conditions: THP-1 cells, read-out: Activity; method in brief: as §1
[15] = Cytotoxicity against human THP1 cells assessed as cell viability at 9.36 ug/ml after 48 hrs by MTT assay relative to control; assay type: cell-based; conditions: THP-1 cells, read-out: Activity; method in brief: as §1
[16] = Cytotoxicity against human THP1 cells assessed as cell viability at 18.72 ug/ml after 24 hrs by MTT assay relative to control; assay type: cell-based; conditions: THP-1 cells, read-out: Activity; method in brief: as §1
[17] = Cytotoxicity against human THP1 cells assessed as cell viability at 18.72 ug/ml after 48 hrs by MTT assay relative to control; assay type: cell-based; conditions: THP-1 cells, read-out: Activity; method in brief: as §1
[18] = Cytotoxicity against human THP1 cells assessed as cell viability at 37.48 ug/ml after 24 hrs by MTT assay relative to control; assay type: cell-based; conditions: THP-1 cells, read-out: Activity; method in brief: as §1
[19] = Cytotoxicity against human THP1 cells assessed as cell viability at 37.48 ug/ml after 48 hrs by MTT assay relative to control; assay type: cell-based; conditions: THP-1 cells, read-out: Activity; method in brief: as §1
[20] = Cytotoxicity against human THP1 cells assessed as cell viability at 75 ug/ml after 24 hrs by MTT assay relative to control; assay type: cell-based; conditions: THP-1 cells, read-out: Activity; method in brief: as §1
[21] = Cytotoxicity against human THP1 cells assessed as cell viability at 75 ug/ml after 48 hrs by MTT assay relative to control; assay type: cell-based; conditions: THP-1 cells, read-out: Activity; method in brief: as §1
[22] = Cytotoxicity against human THP1 cells assessed as cell viability at 150 ug/ml after 24 hrs by MTT assay relative to control; assay type: cell-based; conditions: THP-1 cells, read-out: Activity; method in brief: as §1
[23] = Cytotoxicity against human THP1 cells assessed as cell viability at 150 ug/ml after 48 hrs by MTT assay relative to control; assay type: cell-based; conditions: THP-1 cells, read-out: Activity; method in brief: as §1
[24] = test system: Mycobacterium tuberculosis; test: Antimycobacterial activity against Mycobacterium tuberculosis H37Rv assessed as induction of cell wall disintegration at 0.05 uM after 30 mins by TEM analysis; assay type: functional, organism-based
[25] = test system: Mycobacterium tuberculosis; test: Potency index, ratio of isoniazid MIC to compound MIC for antimycobacterial activity against MDR Mycobacterium tuberculosis isolate 591; assay type: functional
[26] = test system: Mycobacterium tuberculosis; test: Potency index, ratio of rifampicin MIC to compound MIC for antimycobacterial activity against MDR Mycobacterium tuberculosis isolate 591; assay type: functional
[27] = test system: Mycobacterium tuberculosis; test: Potency index, ratio of ethambutol MIC to compound MIC for antimycobacterial activity against MDR Mycobacterium tuberculosis isolate 591; assay type: functional
[28] = test system: Mycobacterium tuberculosis; test: Potency index, ratio of streptomycin MIC to compound MIC for antimycobacterial activity against MDR Mycobacterium tuberculosis isolate 591; assay type: functional
[29] = test system: Mycobacterium tuberculosis; test: Antimycobacterial activity against Mycobacterium tuberculosis H37Rv assessed as induction of cell wall disintegration at 1.38 uM after 30 mins by TEM analysis; assay type: functional, organism-based
[30] = test system: Mycobacterium tuberculosis; test: Antimycobacterial activity against Mycobacterium tuberculosis H37Rv assessed as cells with vacuole formation at 1.38 uM after 30 mins by TEM analysis; assay type: functional, organism-based

Structure (SMILES) | viability at 48 h, 4.68 ug/ml [1] | MIC [2] | MIC [3] | MBC [4] | MBC [5] | Ratio [6] | Ratio [7] | IC50 (THP-1) | selectivity ratio [12] | viability at 24 h, 4.68 ug/ml [13] | viability at 24 h, 9.36 ug/ml [14] | viability at 48 h, 9.36 ug/ml [15] | viability at 24 h, 18.72 ug/ml [16] | viability at 48 h, 18.72 ug/ml [17] | viability at 24 h, 37.48 ug/ml [18] | viability at 48 h, 37.48 ug/ml [19] | viability at 24 h, 75 ug/ml [20] | viability at 48 h, 75 ug/ml [21] | viability at 24 h, 150 ug/ml [22] | viability at 48 h, 150 ug/ml [23] | further results
Cc1cc(=O)oc2cc(-c3cn([C@@H]4O[C@H](CO)[C@@H](O)[C@H]4O)nn3)ccc12 | 96% | 16.6 µM (≈ 5.97 µg/mL) | 22.2 µM (≈ 7.98 µg/mL) | 16.7 µM (≈ 6 µg/mL) | 22.2 µM (≈ 7.98 µg/mL) | 1 | 1 | > 417 µM | 25 | 100% | 100% | 90% | 99% | 87% | 99% | 77% | 96% | 64% | 84% | 60% | Activity [8]: Active; Activity [9]: Active; inhibition [10]: Active; inhibition [11]: Active; IC50 (DNA gyrase subunit B): 3.2 µM
NNC(=O)c1ccncc1 [ISONIAZID] | 84% | 0.2 µM (≈ 0.0274 µg/mL) | 2190 µM (≈ 300 µg/mL) | 0.3 µM (≈ 0.0411 µg/mL) |  | 1.6 |  | 547 µM | 2740 | 90% | 85% | 74% | 83% | 67% | 68% | 57% | 50% | 41% | 48% | 40% | Activity [24]: Active
Cc1cc(=O)oc2cc(OCc3cn([C@@H]4O[C@H](CO)[C@@H](O)[C@H]4O)nn3)ccc12 | 95% | 5.1 µM (≈ 1.99 µg/mL) | 10.3 µM (≈ 4.01 µg/mL) | 6.4 µM (≈ 2.49 µg/mL) | 11.5 µM (≈ 4.48 µg/mL) | 1.25 | 1.13 | > 385 µM | 75.4 | 100% | 100% | 94% | 100% | 84% | 100% | 74% | 97% | 68% | 84% | 60% | Ratio [25]: 7 - 420; Ratio [26]: 7 - 420; Ratio [27]: 7 - 420; Ratio [28]: 7 - 420; Activity [29]: Active; Activity [30]: Active; inhibition [10]: Active; inhibition [11]: Active; IC50 (DNA gyrase subunit B): 0.8 µM
